# ChEMBL document CHEMBL1806449, “A class of Trp-Trp-AA-OBzl: Synthesis, in vitro anti-proliferation/in vivo anti-tumor evaluation, intercalation-mechanism investigation and 3D QSAR analysis” (Eur J Med Chem, 2011)
# Peptide text beside a SMILES is read from it. * marks the point of attachment. OBn = c1ccc(CO*)cc1
# Experiments:
# K562 = assay: Antiproliferative activity against human K562 cells after 48 hrs by MTT assay; format: functional, cell-based; details: K562, 48 h
# Mus musculus [1] = assay: Acute toxicity in ICR mouse assessed as mortality at 500 mg/kg, ip administered qd for 7 days; format: organism-based; set-up: dose 500 mg/kg, route intraperitoneal; details: in vivo, 168 h
# Mus musculus [2] = assay: Acute toxicity in ICR mouse assessed as jumping at 500 mg/kg, ip administered qd for 7 days; format: organism-based; set-up: dose 500 mg/kg, route intraperitoneal; details: in vivo, 168 h
# Mus musculus [3] = assay: Acute toxicity in ICR mouse assessed as tetanus at 500 mg/kg, ip administered qd for 7 days; format: organism-based; set-up: dose 500 mg/kg, route intraperitoneal; details: in vivo, 168 h
# H22 = assay: Antiproliferative activity against mouse H22 cells after 48 hrs by MTT assay; format: functional, cell-based; details: H22, 48 h
# HepG2 = assay: Antiproliferative activity against human HepG2 cells after 48 hrs by MTT assay; format: functional, cell-based; details: HepG2, 48 h
# CCRF S-180 [4] = assay: Antitumor activity against mouse S180 cells xenografted in ICR mouse assessed as tumor growth inhibition at 8.9 umol/kg, ip administered 1 day after tumor inoculation qd for 7 days; format: functional; details: CCRF S-180, ip, read-out: GI
# How it was run: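 Male ICR mice 10–12 weeks; S180 from ascites serially transplanted weekly; 1×10^7 viable cells in 0.2 ml NS implanted s.c. at right oxter; 24 h later randomized (10 per group); daily i.p. 8.9, 0.89 or 0.089 µmol/kg/day in 0.2 ml NS, 7 days; NS and cytarabine controls; sacrificed 24 h after last dose; inhibition % = [1−(Tw/Cw)]×100.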
# B16 = assay: Antiproliferative activity against mouse B16 cells after 48 hrs by MTT assay; format: functional, cell-based; details: B16, 48 h
# Mus musculus [5] = assay: Acute toxicity in ICR mouse assessed as supination at 500 mg/kg, ip administered qd for 7 days; format: organism-based; set-up: dose 500 mg/kg, route intraperitoneal; details: in vivo, 168 h
# Mus musculus [6] = assay: Toxicity in ICR mouse xenografted with mouse S180 cells assessed as effect on kidney weight at 8.9 umol/kg; format: organism-based, CCRF S-180; details: in vivo
# How it was run: (§1)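 S180-bearing male ICR mice (10–12 weeks; 1×10^7 cells s.c. right oxter; 12 per group), daily i.p. 8.9 µmol/kg for seven days starting 24 h after implantation; NS, cytarabine and doxorubicin controls; liver, brain, kidney weights, spleen index and body-weight gain recorded.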
# Mus musculus [7] = assay: Toxicity in ICR mouse xenografted with mouse S180 cells assessed as increase in body weight at 8.9 umol/kg; format: organism-based, CCRF S-180; details: in vivo; how it was run: as §1
# Mus musculus [8] = assay: Acute toxicity in ICR mouse assessed as twitch at 500 mg/kg, ip administered qd for 7 days; format: organism-based; set-up: dose 500 mg/kg, route intraperitoneal; details: in vivo, 168 h
# [9] = Acute toxicity in ip dosed ICR mouse assessed as lethal dose; format: organism-based; details: in vivo
# How it was run: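 Male ICR mice, 24 weeks old, got a single i.p. injection of 500 mg/kg in 0.2 ml NS (normal saline). They were watched for 7 days for neurotoxic behaviour (tremor, twitch, jumping, tetanus, supination) and for death.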
# CCRF S-180 [10] = assay: Antiproliferative activity against mouse S180 cells after 48 hrs by MTT assay; format: functional, cell-based; details: CCRF S-180, 48 h
# Mus musculus [11] = assay: Acute toxicity in ICR mouse assessed as apparent changes in any organ at 500 mg/kg, ip administered qd for 7 days; format: organism-based; set-up: dose 500 mg/kg, route intraperitoneal; details: in vivo, 168 h
# Mus musculus [12] = assay: Acute toxicity in ICR mouse assessed as tremors at 500 mg/kg, ip administered qd for 7 days; format: organism-based; set-up: dose 500 mg/kg, route intraperitoneal; details: in vivo, 168 h
# Mus musculus [13] = assay: Toxicity in ICR mouse xenografted with mouse S180 cells assessed as effect on brain weight at 8.9 umol/kg; format: organism-based, CCRF S-180; details: in vivo; how it was run: as §1
# Mus musculus [14] = assay: Toxicity in ICR mouse xenografted with mouse S180 cells assessed as effect on liver weight at 8.9 umol/kg; format: organism-based, CCRF S-180; details: in vivo; how it was run: as §1
# Mus musculus [15] = assay: Toxicity in ICR mouse xenografted with mouse S180 cells assessed as increase in spleen index at 8.9 umol/kg; format: organism-based, CCRF S-180; details: in vivo; how it was run: as §1
SMILES,IC50 (K562) [µM],Activity (Mus musculus [1]),Activity (Mus musculus [2]),Activity (Mus musculus [3]),IC50 (H22) [µM],IC50 (HepG2) [µM],inhibition in vivo at 8.9 µmol/kg (CCRF S-180 [4]) [%],IC50 (B16) [µM],Activity (Mus musculus [5]),Activity (Mus musculus [6]) [g],Activity (Mus musculus [7]) [g],Activity (Mus musculus [8]),LD50 [9] [mg/kg],IC50 (CCRF S-180 [10]) [µM],Activity (Mus musculus [11]),Activity (Mus musculus [12]),Activity (Mus musculus [13]) [g],Activity (Mus musculus [14]) [g],Activity (Mus musculus [15])
N[C@@H](Cc1c[nH]c2ccccc12)C(=O)N[C@@H](Cc1c[nH]c2ccccc12)C(=O)N[C@@H](Cc1ccccc1)C(=O)OCc1ccccc1 (H-Trp-Trp-Phe-OBn),14.9,Non-toxic,Non-toxic,Non-toxic,17.4,16.8,56.7,19.3,Non-toxic,0.16,9.86,Non-toxic,> 500,14.5,Non-toxic,Non-toxic,0.28,1.89,7.96
N[C@@H](Cc1c[nH]c2ccccc12)C(=O)N[C@@H](Cc1c[nH]c2ccccc12)C(=O)N[C@@H](Cc1c[nH]c2ccccc12)C(=O)OCc1ccccc1 (H-Trp-Trp-Trp-OBn),125,–,–,–,98.1,154,19.1,157,–,0.16,8.71,–,–,115,–,–,0.29,1.78,7.75
CC(C)C[C@H](NC(=O)[C@H](Cc1c[nH]c2ccccc12)NC(=O)[C@@H](N)Cc1c[nH]c2ccccc12)C(=O)OCc1ccccc1 (H-Trp-Trp-Leu-OBn),116,–,–,–,121,123,3.29,124,–,0.16,8.4,–,–,118,–,–,0.26,1.7,7.45
NC(=O)CC[C@H](NC(=O)[C@H](Cc1c[nH]c2ccccc12)NC(=O)[C@@H](N)Cc1c[nH]c2ccccc12)C(=O)OCc1ccccc1 (H-Trp-Trp-Gln-OBn),8.86,Non-toxic,Non-toxic,Non-toxic,10.7,10.2,72,12,Non-toxic,0.16,9.89,Non-toxic,> 500,8.74,Non-toxic,Non-toxic,0.27,1.81,7.96
NC(=O)C[C@H](NC(=O)[C@H](Cc1c[nH]c2ccccc12)NC(=O)[C@@H](N)Cc1c[nH]c2ccccc12)C(=O)OCc1ccccc1 (H-Trp-Trp-Asn-OBn),16.3,Non-toxic,Non-toxic,Non-toxic,18.7,17.9,50.6,21.3,Non-toxic,0.16,9.96,Non-toxic,> 500,15.5,Non-toxic,Non-toxic,0.27,1.82,7.81
C[C@H](NC(=O)[C@H](Cc1c[nH]c2ccccc12)NC(=O)[C@@H](N)Cc1c[nH]c2ccccc12)C(=O)OCc1ccccc1 (H-Trp-Trp-Ala-OBn),18.4,Non-toxic,Non-toxic,Non-toxic,20.8,20.1,50,23,Non-toxic,0.16,9.5,Non-toxic,> 500,18.5,Non-toxic,Non-toxic,0.27,1.77,7.59
CC[C@H](C)[C@H](NC(=O)[C@H](Cc1c[nH]c2ccccc12)NC(=O)[C@@H](N)Cc1c[nH]c2ccccc12)C(=O)OCc1ccccc1 (H-Trp-Trp-Ile-OBn),19.4,Non-toxic,Non-toxic,Non-toxic,21.7,22.2,51.5,25.9,Non-toxic,0.17,9.8,Non-toxic,> 500,19.2,Non-toxic,Non-toxic,0.28,1.85,8.12
N[C@@H](Cc1c[nH]c2ccccc12)C(=O)N[C@@H](Cc1c[nH]c2ccccc12)C(=O)N[C@@H](Cc1cnc[nH]1)C(=O)OCc1ccccc1 (H-Trp-Trp-His-OBn),25.3,Non-toxic,Non-toxic,Non-toxic,27,27.3,30.7,31.7,Non-toxic,0.16,10.04,Non-toxic,> 500,26.5,Non-toxic,Non-toxic,0.28,1.78,8.34
N[C@@H](Cc1c[nH]c2ccccc12)C(=O)N[C@@H](Cc1c[nH]c2ccccc12)C(=O)NCC(=O)OCc1ccccc1 (H-Trp-Trp-Gly-OBn),16.2,Non-toxic,Non-toxic,Non-toxic,22.4,17.8,56.6,24.3,Non-toxic,0.16,9.77,Non-toxic,> 500,19.5,Non-toxic,Non-toxic,0.27,1.8,8.11
